Ins promoter up = insulin promoter activators in MIN6 cells, imaging, high-content screening, mouse beta cells. MIN6 insulin promoter-GFP reporter; hits give high values. z-score at 5 µM. 0.3% of 190,000 active. AID 1625, 2009;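 active = z-score above 3 at 5 µM with at least 500 cells counted in the well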
Insulin prom inh = inhibitors of insulin promoter-driven GFP, primary screen, imaging, TRM-6 cells (human fetal islet line), eGFP reporter, cell count | reporter expression induced with tamoxifen | 0.9% of 130,000 active | inhibition, % at 2 µM;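 active = inhibition above the mean plus 3 SD, with well images judged a real hit on visual review, cut at about 60% in these data, passing the limit was not always enough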
Yeast life ext = compounds extending yeast replicative lifespan, primary screen, S. cerevisiae, OD615; inhibition of the nicotinamide effect, % at 10 µM; S. cerevisiae growth with nicotinamide; deaD strain in restrictive glucose medium; 0.68% of 130,000 active; AID 775, 2007;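 active = inhibition above a set limit, placed 3 SD over the median of all compounds, cut at about 26% in these data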;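 note: 0% = nicotinamide-treated wells and 100% = cells grown without nicotinamide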
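System: Modified budding yeast, DeaD strain | Buffer or medium: Restrictive glucose medium | Also added: 1.5 mM nicotinamide | Doses: 10 µM single point, 0.25% DMSO | Schedule: 48 h compound exposure at 30 °C, humidified | Detection: Absorbance at 615 nm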
RAM network inh = inhibitors of the yeast RAM network, primary screen, dse1pr::URA3 reporter, 5-FOA selection; S. cerevisiae dse1pr::URA3 reporter, 5-FOA growth OD615, 2 d; analog-sensitive cbk1-as2 kinase mutant strain; 1.8% of 190,000 active; inhibition, % at 50 µM;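 active = inhibition above a set limit, 3 SD over mean compound inhibition, cut at about 8.4% in these data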;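 note: 0% = DMSO-only wells with no growth and 100% = 10 µM 1-NA-PP1 full growth; inhibition rescues growth on 5-FOA so higher OD means more RAM inhibition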
Yeast growth inh = growth inhibitors of yeast BB579 in restrictive medium, primary screen, yeast lifespan-shortening project, S. cerevisiae; 0.51% of 140,000 active; inhibition, % at 10 µM; OD615, 48 h; AID 804, 2007;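 active = inhibition above a set limit, 3 SD over the mean compound inhibition, cut at about 44% in these data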
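Detection: OD615 turbidity measurement; Material: Saccharomyces cerevisiae DeaD strain BB579, replicative lifespan model yeast; Timing: 48 h exposure, 30 °C; Doses: single 10 µM dose; Medium: CSMM-D restrictive synthetic medium containing dextrose (glucose); Controls: amphotericin B at 10 µg/mL as positive control.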
Active calls of the source: *; i = inactive; ? = inconclusive; · = no result given. An excerpt weighted towards active compounds, which were near 3.1% of everything screened.

SMILES	Ins promoter up	Insulin prom inh	Yeast life ext	RAM network inh	Yeast growth inh
Cc1cc(C)c2c(N)c3cccc(C)c3nc2n1	-1.13	·	-1.8	-1.2	-1.3
Cc1ccc(Cn2c(C)cc3c(c2=O)C(c2cccs2)C(C#N)=C(N)O3)cc1 (configuration not stated)	·	-14.3	-4.4	8.7*	-42.0
CCc1ccccc1NC(=O)c1ccccc1Sc1ccc([N+](=O)[O-])cc1Cl	0.11	-11.1	3.6	2.8	-29.8
Cc1ccc(S(=O)(=O)NCCSc2nnnn2-c2cc(C)ccc2C)cc1	0.23	-109.5	-5.8	10.2*	-46.2
N#C/C(=C\c1cn(Cc2ccccc2F)c2ccccc12)C(=O)NCc1ccco1	-0.06	-6.7	14.2	5.4	20.3
O=C(CC1Sc2ncnn2C1=O)Nc1ccc(Cl)cc1 (configuration not stated)	0.15	·	·	2.0	·
O=C1/C(=C\c2ccc3ccccc3c2)CCCc2ccccc21	-0.59	5.3	·	11.0*	-14.8
CCN(c1ccccc1)S(=O)(=O)c1ccc(Cl)c(NC(=O)CSc2n[nH]c(N)n2)c1	0.28	·	1.0	0.2	-30.0
CCOC(=O)C1CCCN(C(=O)c2cn(C)c3ccc(S(=O)(=O)N4CCCC4)cc3c2=O)C1 (configuration not stated)	0.24	·	-5.1	-0.2	-74.6
O=C(COc1ccc2ccccc2c1)Nc1cccc(C(=O)Nc2ccccc2C(=O)O)c1	1.65	0.0	63.7*	4.6	-35.1
CCCn1c(C(C)NC(C)=O)nc2ccccc21 (configuration not stated)	0.58	20.0	-2.4	2.6	43.7*
Cc1cc(CSc2ccccc2)ccc1NC(=O)c1ccc(Br)cc1	0.46	·	6.1	3.8	-9.0
Cc1cccc(NC(=O)Nc2ccc(C#N)cc2)n1	3.41*	20.0	-11.9	1.5	-36.2
CN(C)Cc1c(O)ccc2c3c(c(=O)oc12)CCCCC3	-0.02	25.0	22.0	-0.8	-24.1
O=C(CSc1ncccn1)NN=C1CCCCCC1	0.28	66.7*	0.1	0.0	-45.7
Cc1ccc(NC(=S)N=Nc2c(O)n(C)c3ccc(S(=O)(=O)N4CCOCC4)cc23)cc1C	-1.3	-64.3	2.3	9.4*	-36.7
O=C(COc1ccccc1)Nc1ccccc1Cl	·	-20.0	·	0.5	·
CC(C)c1ccc(CC(C)C2C3=C(CCCC3=O)OC3=C2C(=O)CCC3)cc1 (configuration not stated)	0.63	0.0	6.6	5.5	-71.3
Cc1ccc(NC(=O)C(C)c2cccc(C(=O)c3ccccc3)c2)cc1O (configuration not stated)	-1.52	-64.3	7.2	8.8*	-56.0
O=C(CCCCCN1C(=O)c2ccccc2C1=O)Oc1ccc2c3c(c(=O)oc2c1)CCC3	0.46	-6.1	23.3	11.2*	-50.0
O=C(N/N=C/c1sc2ccccc2c1O)c1cccc2ccccc12	-0.39	-2.9	-3.9	2.7	91.5*
O=C(COC(=O)c1ccccc1NS(=O)(=O)c1ccc(Cl)cc1)NCc1ccccc1	-0.12	6.7	8.3	10.7*	-47.1
CC[n+]1c(/C=C/Nc2ccccc2)sc2ccccc21	?	·	5.4	0.2	-9.0
CCC(C)NS(=O)(=O)c1ccc(NC(=O)C(Sc2ccccc2)c2ccccc2)cc1 (configuration not stated)	-1.57	38.2	3.9	1.1	-8.9
CNC(=S)N/N=C1\C(=O)c2cccc3cccc1c23	1.09	13.2	-11.3	2.1	24.8
SMILES	Ins promoter up	Insulin prom inh	Yeast life ext	RAM network inh	Yeast growth inh
COc1ccc(-n2c(C)c(C(C)=O)c3cc(OCC(N)=O)ccc32)cc1	-0.77	·	·	8.8*	·
CCOC(=O)CNC(=S)n1cnc(N)n1	0.27	-50.0	·	0.9	·
COc1cccc(C(=O)NC2=NCCS2)c1	·	75.0*	-8.7	1.4	18.8
CCCCCC/C(=N/O)c1ccccn1	-0.3	·	-19.2	-1.6	99.8*
Cc1cccc(C(=O)CC(=O)c2cc(Cl)ccc2O)c1	·	-16.7	-6.5	-0.8	83.1*
Cc1ccc2occ(C(c3nnnn3Cc3ccccc3)N3CCOCC3)c(=O)c2c1 (configuration not stated)	-0.19	-34.3	26.1*	2.2	-42.3
CC(C)C1CC(CCN2CCCCC2)(c2ccccc2)CCO1 (configuration not stated)	-1.06	-46.7	·	2.4	·
CCOCC(=O)Nc1cc(C(=O)OC)ccc1C(=O)OC	0.31	-10.5	-5.9	1.6	-10.5
Cc1cc(C=C2C(=O)c3ccccc3C2=O)c(C)n1-c1cccc(C(=O)O)c1	-0.01	-21.4	·	8.8*	·
O=C(c1ccccc1Br)N1CCn2c1nc1ccccc12	1.25	-16.7	·	0.1	·
CCOc1ccc(CC2c3cc(OCC)c(OCC)cc3CCN2C(=O)CN2CCN(C)CC2)cc1OCC (configuration not stated)	0.68	·	·	·	·
CCCCN(CC)S(=O)(=O)c1ccc(C(=O)Nc2nnc(-c3cccs3)o2)cc1	0.85	·	-12.4	8.6*	-45.3
OC(Cn1cncn1)(c1ccccc1)c1ccccc1	0.05	42.9	-17.5	0.9	91.5*
Cc1cccc(CSC(Nc2ccc(F)cc2)=C(C#N)C#N)c1	-0.7	-43.8	1.6	7.3	-71.9
CC12CCC(C(=O)Nc3ccncc3)(CC1O)C2(C)C (configuration not stated)	0.23	·	·	·	·
COc1ccc(-c2cc(-c3ccccc3)nc3ncnn23)cc1	-0.98	·	·	-1.8	·
Cc1ccc(C(=O)/C=C/c2ccc(Br)cc2)o1	-0.39	0.0	-4.1	2.1	-45.5
O=C(NNC(=O)c1ccc2nonc2c1)Nc1ccc(Cl)cc1	0.33	·	·	·	·
CCC(CC)C(=O)OCC(=O)Nc1cc(OC)c([N+](=O)[O-])cc1C	·	63.6*	4.3	1.0	-21.5
CC(C)(C)C(=O)Nc1cc(S(=O)(=O)Nc2ccc(Cl)cc2)ccc1Cl	0.4	0.0	8.0	11.2*	-25.4
COc1ccc(OCCNS(=O)(=O)c2ccc3oc4ccccc4c3c2)cc1	0.5	-15.4	-7.6	4.0	-35.4
Cc1cc(C)nc(SCCn2c(N3CC(C)OC(C)C3)nc3c2c(=O)n(C)c(=O)n3C)n1 (configuration not stated)	0.61	·	·	0.9	·
O=C1c2ccccc2C(=O)N1Cc1ccco1	-0.53	-35.0	-11.0	1.0	43.9*
CCc1cc2c(SCC(=O)N(C)C3CCS(=O)(=O)C3)ncnc2s1 (configuration not stated)	0.55	·	·	·	·
CCCCCC(=O)N/N=C(\C)c1ccc(Cl)cc1	0.43	100.0*	-10.0	1.6	-7.7
SMILES	Ins promoter up	Insulin prom inh	Yeast life ext	RAM network inh	Yeast growth inh
Cn1cccc1CC(=O)N/N=C/c1ccc([N+](=O)[O-])cc1	-0.47	·	·	·	·
CCCCNC(=S)N/N=C1\C(=O)c2cccc3cccc1c23	0.25	1.7	3.0	9.1*	-47.1
CC1=NN(c2ccccc2)C(=O)C1C(=O)c1ccc(Cl)cc1 (configuration not stated)	·	18.0	13.5	0.5	-35.4
O=[N+]([O-])c1cccc2ccc(/C=C/c3ccc(C(F)(F)F)cc3)nc12	0.73	·	-4.8	10.3*	-28.7
c1ccc(-c2cc(-c3ccccc3)n3ncnc3n2)cc1	0.09	69.2*	·	0.1	·
CC(NC(=O)c1ccccc1NC(=O)c1ccccc1)C(=O)N1CCOCC1 (configuration not stated)	0.26	-61.5	3.2	0.3	-10.6

Screening results: PubChem, several laboratories
